# High-throughput results from PubChem BioAssay.
# Most compounds without a hit are left out; they make up all but 4.6% or so of the library.
# OX1R antag-1 = OX1R (HCRTR1) antagonists, primary screen, fluorescence, CHO/OX1R cells, Fluo-8 calcium, orexin A; Fluo-8 calcium fluorescence; Orexin/Hypocretin receptor type 1 (Homo sapiens), O43613; 330,000 compounds, 0.43% hits; inhibition, % at 5 µM;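 active = inhibition above its plate's threshold, mean inhibition of all tested compounds on the plate plus 3 SD, cut at about 37% in these data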
# GPR7 antag = GPR7 receptor antagonists, primary screen, cell-based, fluorescence, single concentration | Neuropeptides B/W receptor type 1 (Homo sapiens), P48145 | GPR7-expressing cells, fluorescence antagonist assay | inhibition, % at 4.4 µM | 290,000 compounds, 1.1% hits; in the data active = inhibition above about 16%, passing the limit was not always enough;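 also: cells stimulated with the agonist NPW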
# Target sequence (P48145 whole entry, looked up): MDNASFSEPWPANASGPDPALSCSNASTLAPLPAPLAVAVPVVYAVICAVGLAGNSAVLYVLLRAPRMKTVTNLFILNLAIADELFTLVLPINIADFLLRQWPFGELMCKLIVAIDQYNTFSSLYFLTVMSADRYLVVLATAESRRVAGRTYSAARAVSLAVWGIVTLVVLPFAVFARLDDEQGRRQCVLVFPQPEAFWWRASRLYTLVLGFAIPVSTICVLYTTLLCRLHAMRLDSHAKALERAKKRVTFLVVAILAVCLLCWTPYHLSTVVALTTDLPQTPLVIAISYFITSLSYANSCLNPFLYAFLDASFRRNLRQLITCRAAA
# CHO parental Ca = ATP-evoked calcium signal inhibitors, parental CHO, primary screen, counter-screen for OX1R antagonist project, cell-based, fluorescence, Fluo-8 calcium dye; 330,000 compounds, 0.63% hits; inhibition, % at 5.6 µM; parental CHO-K1, ATP-induced calcium, Fluo-8 fluorescence;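 active = inhibition above that plate's mean sample inhibition plus 3 SD, cut at about 26% in these data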
#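 Material: Parental CHO cells | Reagent: ATP | Compound dosing: Single nominal dose of 5.6 µM per compound | Detection: Intracellular calcium via Fluo-8 no-wash fluorescent dye | Read-out: % inhibition of ATP-induced calcium mobilization | Benchmarks: Low control ATP plus DMSO, high control DMSO only | Replicates: Singlicate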
# OX1R antag-2 = antagonists of human orexin 1 receptor (OX1R). Orexin/Hypocretin receptor type 1 (Homo sapiens), O43613. OX1R-expressing cells, FRET antagonist read-out. inhibition, % at 6.6 µM. 330,000 compounds, 1.8% hits; in the data active = inhibition mostly above about 38%, no sharp cut-off; inactive = mostly below about 40%
# TAAR1 antagonist = human TAAR1 antagonists, primary screen, Fluo-8 calcium fluorescence, CHO RD-HGA16 cells. AID 624466, 2012. Trace amine-associated receptor 1 (Homo sapiens), Q96RJ0. 360,000 compounds, 1.5% hits. antagonist. inhibition, % at 3 µM;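 active = inhibition above a per-plate cutoff, the mean inhibition of test compounds on that plate plus 3 SD, cut at about 49% in these data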
# Target sequence (Q96RJ0 whole entry, looked up): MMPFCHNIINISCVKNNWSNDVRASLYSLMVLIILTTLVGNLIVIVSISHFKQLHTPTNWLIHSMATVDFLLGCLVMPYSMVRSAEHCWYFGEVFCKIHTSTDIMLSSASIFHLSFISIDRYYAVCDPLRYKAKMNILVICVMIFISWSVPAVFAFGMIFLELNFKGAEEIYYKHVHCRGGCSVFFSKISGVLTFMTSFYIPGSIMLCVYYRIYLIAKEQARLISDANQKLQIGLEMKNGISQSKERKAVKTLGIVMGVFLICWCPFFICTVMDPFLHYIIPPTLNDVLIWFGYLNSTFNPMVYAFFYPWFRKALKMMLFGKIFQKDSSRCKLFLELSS
#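 Assay system: CHO-derived RD-HGA16 cells stably expressing human TAAR1 plus Gα16. Timing: 140 s kinetic read after compound, 140 s after agonist. Technique: kinetic Fluo-8 calcium fluorescence measurement. Measure: % inhibition of agonist calcium response.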
# TAAR1 agonist = human TAAR1 agonists, primary screen, Fluo-8 calcium fluorescence, CHO RD-HGA16 cells; vehicle wells 0%, saturating PEA agonist 100%; activation, % at 3 µM; 360,000 compounds, 0.99% hits; AID 624467, 2012;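 active = activation above the mean activation of all test compounds in the run plus 3 SD, cut at about 38% in these data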
#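 Benchmarks: low control DMSO, high control PEA (EC100); System: CHO RD-HGA16 cells carrying human TAAR1 plus Gα16; Detection: Fluo-8 fluorescence, 5 s baseline then 140 s kinetic read; Schedule: 17-24 h plating, Fluo-8 75 min 37 °C, 30 min RT; Read-out basis: % activation from peak over basal fluorescence ratio, DMSO-to-PEA scaled.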
# nonsel antag count = nonselective antagonists in TAAR1 counter-screen cells, counter-screen for hTAAR1 antagonist project, cell-based, fluorescence, calcium | AID 651780, 2012 | 2,400 compounds, 77% hits | counterscreen cell line, antagonist mode | inhibition, % at 3 µM | shares compounds with TAAR1 antagonist; in the data active = inhibition above about 22%;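 also: CHO-Ga16 host cells stimulated with ATP at an EC80 level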
# TAAR1 ant conf = human TAAR1 antagonists, retest of hits, confirmation, cell-based, fluorescence; TAAR1-expressing cells, fluorescence antagonist read-out; 2,400 compounds, 40% hits; shares compounds with TAAR1 antagonist; inhibition, % at 3 µM; in the data active = inhibition above about 49%;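 also: CHO-Ga16 host cells challenged with agonist PEA near its EC80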
# Ga16 nonsel ag = calcium activation in Ga16-expressing cells, counter-screen for TAAR1 antagonist project, cell-based, fluorescence; shares compounds with TAAR1 antagonist; agonist counterscreen; 2,400 compounds, 18% hits; activation, % at 3 µM; AID 651953, 2012; in the data active = activation above about 12%
# TAAR1 ag count = TAAR1 activation by candidate antagonists – cell-based, fluorescence, counter-screen for TAAR1 antagonist project. shares compounds with TAAR1 antagonist. hTAAR1 cell line, agonist mode. activation, % at 3 µM. 2,400 compounds, 2% hits. AID 651955, 2012; in the data active = activation above about 37%;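 also: CHO cells stably expressing TAAR1 with calcium dye readout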
# A number is an active result; . = inactive; / = no result shown.
SMILES,OX1R antag-1,GPR7 antag,CHO parental Ca,OX1R antag-2,TAAR1 antagonist,TAAR1 agonist,nonsel antag count,TAAR1 ant conf,Ga16 nonsel ag,TAAR1 ag count
Cc1cc(SC(C)C(=O)Nc2c(C)n(C)n(-c3ccccc3)c2=O)nc2ccccc12 (centres undefined),.,.,.,.,.,.,/,/,/,/
COc1cccc(CNC(=O)CCNS(=O)(=O)c2cccs2)c1,.,.,.,.,.,.,/,/,/,/
O=C(CCS(=O)(=O)c1cccs1)Nc1ccc(C(=O)NC2CCCC2)cc1,.,.,.,.,.,.,/,/,/,/
COc1ccc(CNC(=O)c2ccc(Cl)c(S(=O)(=O)N3CCOCC3)c2)cc1OC,.,/,.,.,/,/,/,/,/,/
COCc1cc(C)nc(SCc2ccccc2Cl)c1C#N,.,.,.,.,.,.,/,/,/,/
Cc1ccc(NC(=O)c2ccc(N3CCOCC3)c([N+](=O)[O-])c2)cc1S(=O)(=O)N1CCOCC1,.,.,.,.,68,.,42,60,16,.
CCOC1=C2[C@H](c3ccccc3)N(S(=O)(=O)c3ccc(C)cc3)C[C@H]2n2c(=O)n(-c3ccccc3)c(=O)n2C1,/,/,/,/,.,.,/,/,/,/
COc1ccc(-c2c(C#N)c(N)nc3c2CCc2ccccc2-3)cc1OC,.,.,.,.,60.1,.,31.3,51.7,.,.
O=C(COc1ccccc1Cl)NC(=S)Nc1ccc(CN2CCOCC2)cc1,.,.,.,.,73,.,47,51,.,.
CC1(c2ccccc2)NC(=O)N(CC(=O)Nc2ccc(S(=O)(=O)Nc3ncccn3)cc2)C1=O (centres undefined),.,/,.,.,.,.,/,/,/,/
COc1ccccc1NC(=O)Nc1nc(CC(=O)Nc2cc(F)ccc2F)cs1,.,/,.,.,59.7,.,33.8,56.4,.,.
COc1ccc(O)c(/C=N/NC(=S)Nc2cccc(S(=O)(=O)N(C)C)c2)c1,.,.,.,.,68,.,50,62,19,.
CCOc1ccc(N(C(C)C(=O)N/N=C(\C)c2cccc(NC(=O)c3ccccc3)c2)S(C)(=O)=O)cc1 (centres undefined),.,.,.,.,53.6,.,29.2,.,.,.
Cc1ccc(CN2CCCN(Cc3c(F)cccc3Cl)S2(=O)=O)cc1,.,.,.,.,.,.,/,/,/,/
CC(OC(=O)c1nc(Cl)ccc1Cl)C(=O)NC1CCCCC1C (centres undefined),.,/,.,.,.,.,/,/,/,/
CCOC(=O)c1c(C)[nH]c(C(=O)N/N=C\c2ccccc2Cl)c1C,.,.,.,.,54.9,.,37.6,55.9,.,.
Cc1ccc2nsnc2c1NC(=O)c1ccc([N+](=O)[O-])cc1,.,.,.,.,.,.,/,/,/,/
O=C(O)CCCCCCCCc1cn(CCc2c[nH]c3ccccc23)nn1,.,.,.,.,.,.,/,/,/,/
CSCCC(NS(=O)(=O)c1ccc2c(c1)OCCO2)C(=O)N(C)Cc1ccc(F)cc1 (centres undefined),.,/,.,.,76,.,31,63,13,.
O=C(NCCc1ccc(F)cc1)c1cccc(NC(=O)c2ccccc2)c1,.,.,.,.,61,.,33,51,.,.
Cc1ccccc1CC1(CO)CCCN(C(=O)c2ccc(F)cc2)C1 (centres undefined),.,.,.,.,.,.,/,/,/,/
O=C(NCCCCc1ccccc1)c1cccc(NC(=O)C2CCCC2)c1,/,/,/,/,64,.,25,.,.,.
CC(=O)c1cccc(NC(=O)c2cc(-c3ccco3)nc3ccccc23)c1,.,.,.,.,62.8,.,30.7,49.7,.,.
CC1(C(=O)NS(=O)(=O)c2ccccc2Cl)CCN1C(=O)Cc1cccs1 (centres undefined),/,/,/,/,.,.,/,/,/,/
CC(C)(C)NC(=O)CN(C(=O)C(=O)Nc1ccc2c(c1)OCCO2)N1CCOCC1,.,.,.,.,.,.,/,/,/,/
SMILES,OX1R antag-1,GPR7 antag,CHO parental Ca,OX1R antag-2,TAAR1 antagonist,TAAR1 agonist,nonsel antag count,TAAR1 ant conf,Ga16 nonsel ag,TAAR1 ag count
COc1ccc(N(CC(=O)NCc2ccc(C)cc2)S(=O)(=O)c2ccccc2[N+](=O)[O-])c(OC)c1,.,.,.,.,.,.,/,/,/,/
C[C@@H]1CNC(=O)c2c(C(=O)N[C@@H](Cc3c[nH]c4ccccc34)C(=O)OC(C)(C)C)ncn21,/,/,/,/,57.8,.,29.8,.,.,.
O=C(Nc1cccc(-c2csc(Nc3ccccc3)n2)c1)c1ccccc1,.,/,.,.,64.5,.,27.8,.,.,.
COC(=O)c1ccc(S(=O)(=O)N(Cc2ccccc2)Cc2ccccc2)n1C,.,.,.,.,102,.,.,.,.,.
CC(C)N(CCc1ccncc1)C(=O)Nc1ccc(F)cc1,.,.,.,.,.,.,/,/,/,/
CC(C)C1C(=O)N(Cc2cn(CCC3OCCO3)nn2)CCS(=O)(=O)N1Cc1ccc(-c2ccc(Cl)cc2)cc1 (centres undefined),/,/,/,/,53,.,30,.,.,.
O=C1CCCC(O)=C1N=Nc1c(Cl)cc(C(F)(F)F)cc1Cl,.,.,.,.,.,.,/,/,/,/
CN(CC(=O)NCc1cccnc1)S(=O)(=O)c1ccccc1,.,.,.,.,.,.,/,/,/,/
Cc1ccc(CNC(=O)C(=O)NCC2CCCO2)cc1 (centres undefined),.,.,.,.,.,.,/,/,/,/
Cc1ccccc1C(=O)N=c1ccn(-c2nc3ccccc3nc2NS(=O)(=O)c2ccccc2)cc1,.,.,.,.,.,.,/,/,/,/
COc1cccc2cc(-c3cc(=O)oc4ccc(O)cc34)oc12,.,.,.,.,50,.,.,.,.,.
COc1ccccc1NC(=O)Nc1nc(CC(=O)N2CCN(c3ccc(F)cc3)CC2)cs1,.,/,.,.,72.3,.,45.6,57.4,12.9,.
COc1ccc(Cl)cc1Cn1c(C)c(C(=O)NCc2ccc3c(c2)OCCO3)sc1=O,/,/,/,/,56,.,23,.,.,.
